Laboratory results from ChEMBL document CHEMBL1130340, “Semisynthetic derivatives of purpuromycin as potential topical agents for vaginal infections” (1997).
In brackets after ≈: the same amount, converted by molar mass.

Legend:
Format in all cases: functional
Streptococcus pyogenes = assay: In vitro antimicrobial activity against Streptococcus pyogenes L49
In short: (§1)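 Streptococci: broth microdilution MIC in Todd Hewitt broth; inoculum about 10^4 cfu/mL; 37 °C, 20–24 h.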

Proteus vulgaris = assay: In vitro antimicrobial activity against Proteus vulgaris ATCC881
In short: (§2)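 Broth microdilution MIC in Oxoid Iso-Sensitest broth; inoculum about 10^4 cfu/mL; 37 °C for 20–24 h.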

Cutibacterium acnes = assay: In vitro antimicrobial activity against Propionibacterium acnes ATCC 6919
In short: (§3)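 Anaerobe MIC by broth microdilution in Wilkins-Chalgren broth; inoculum 5 × 10^5 cfu/mL; 37 °C.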

Pseudomonas aeruginosa = assay: In vitro antimicrobial activity against Pseudomonas aeruginosa ATCC 10145; in short: as §2
Escherichia coli = assay: In vitro antimicrobial activity against Escherichia coli L47; in short: as §2
Staphylococcus aureus [1] = assay: In vitro antimicrobial activity against Staphylococcus aureus L165; in short: as §2
Staphylococcus aureus [2] = assay: In viro antimicrobial activity against Staphylococcus aureus L165 10 x e+6 cfu/ml
In short: (§4)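 Broth microdilution MIC against S. aureus L165 in Iso-Sensitest broth, 37 °C, 20–24 h.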

Candida albicans [3] = assay: In vitro antimicrobial activity against Candida albicans L145
In short: (§5)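 Candida: broth microdilution MIC in phosphate-buffered Yeast Nitrogen Base broth with glucose (1% w/v) and L-asparagine (0.15% w/v); inoculum about 10^4 cfu/mL; 37 °C, 20–24 h.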

[4] = test system: Staphylococcus haemolyticus; assay: In vitro antimicrobial activity against Staphylococcus haemolyticus L602; in short: as §2
Streptococcus pneumoniae = assay: In vitro antimicrobial activity against Streptococcus pneumoniae L44; in short: as §1
Bacteroides fragilis = assay: In vitro antimicrobial activity against Bacteroides fragilis ATCC 25285; in short: as §3
[5] = test system: Staphylococcus epidermidis; assay: In vitro antimicrobial activity against Staphylococcus epidermidis ATCC 12228; in short: as §2
Staphylococcus aureus [6] = assay: In vitro antimicrobial activity against Staphylococcus aureus L1 65 30% bovine serum; in short: as §4
Enterococcus faecalis = assay: In vitro antimicrobial activity against Enterococcus faecalis ATCC 7080; in short: as §2
Haemophilus influenzae = assay: In vitro antimicrobial activity against Haemophilus influenza ATCC 19418
In short: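 Broth microdilution MIC in Brain Heart Infusion broth plus 1% (v/v) supplement C; inoculum about 10^4 cfu/mL; 37 °C.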

Neisseria gonorrhoeae = assay: In vitro antimicrobial activity against Neisseria gonorrhoeae L997
In short: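 Broth microdilution MIC in GC Base broth plus 1% (v/v) IsoVitaleX; inoculum about 10^4 cfu/mL; 37 °C.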

Candida albicans [7] = assay: In vitro antimicrobial activity against Candida albicans (24); in short: as §5
Gardnerella vaginalis [8] = assay: In vitro antimicrobial activity against Gardnerella vaginalis (MIC50)
In short: (§6)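 Agar dilution MIC in Casman medium with 5% (v/v) whole and 0.15% (v/v) lysed rabbit blood; inoculum about 10^5 cfu; 48 h at 37 °C under N2-CO2-H2 (80:10:10).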

Candida [9] = assay: Minimum inhibition concentration for 50% inhibition against Candida species; in short: as §5
Nakaseomyces glabratus = assay: In vitro antimicrobial activity against Candida glabrata (1)1; in short: as §5
Candida tropicalis = assay: In vitro antimicrobial activity against Candida tropicalis (2); in short: as §5
Candida [10] = assay: Minimum inhibition concentration for 90% inhibition against Candida species; in short: as §5
Gardnerella vaginalis [11] = assay: In vitro antimicrobial activity against Gardnerella vaginalis (MIC90); in short: as §6
Trichomonas vaginalis [12] = assay: In vitro antimicrobial activity against Trichomonas vaginalis
In short: (§7)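 Broth microdilution in Trichomonas Culture Medium Base plus 10% horse serum; about 10^5 cells/mL; 48 h at 37 °C under N2-CO2-H2; MIC read by microscopy for viable (motile) protozoa.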

Staphylococcus aureus [13] = assay: In vitro antimicrobial activity against Staphylococcus aureus L165 30% bovine serum; in short: as §4
Candida albicans [14] = assay: Candida albicans L145; in short: as §5
Trichomonas vaginalis [15] = assay: Antimicrobial activity against Trichomonas vaginalis; in short: as §7
Staphylococcus aureus [16] = assay: In viro antimicrobial activity against Staphylococcus aureus L16510 x e+6 cfu/ml; in short: as §4
Candida albicans [17] = assay: In vitro antimicrobial activity against Candida albicans(24); in short: as §5

Row | SMILES | MIC (Streptococcus pyogenes) [µg/mL] | MIC (Proteus vulgaris) [µg/mL] | MIC (Cutibacterium acnes) [µg/mL] | MIC (Pseudomonas aeruginosa) [µg/mL] | MIC (Escherichia coli) [µg/mL] | MIC (Staphylococcus aureus [1]) [µg/mL] | MIC (Staphylococcus aureus [2]) [µg/mL] | MIC (Candida albicans [3]) [µg/mL] | MIC [4] [µg/mL] | MIC (Streptococcus pneumoniae) [µg/mL] | MIC (Bacteroides fragilis) [µg/mL] | MIC [5] [µg/mL] | MIC (Staphylococcus aureus [6]) [µg/mL] | MIC (Enterococcus faecalis) [µg/mL] | MIC (Haemophilus influenzae) [µg/mL] | MIC (Neisseria gonorrhoeae) [µg/mL] | MIC50 (Gardnerella vaginalis [8]) [µg/mL] | MIC50 (Candida [9]) [µg/mL] | MIC (Candida tropicalis) [µg/mL] | MIC90 (Candida [10]) [µg/mL] | further results
1 | COC(=O)c1cc2cc3c(c(O)c2c(=O)o1)OC1(CC2=C(O1)C(=O)c1c(O)c(NCCN)cc(O)c1C2=O)CC3O (stereo not drawn) | 2 (≈ 3.53 µM) | > 128 | 0.5 (≈ 0.883 µM) | > 128 | > 128 | 1 (≈ 1.77 µM) | 1 (≈ 1.77 µM) | > 128 | 1 (≈ 1.77 µM) | 1 (≈ 1.77 µM) | > 128 | 1 (≈ 1.77 µM) | 8 (≈ 14.1 µM) | 2 (≈ 3.53 µM) | 32 (≈ 56.5 µM) | 64 (≈ 113 µM) | – | – | – | – | –
2 | CNc1cc(O)c2c(c1O)C(=O)C1=C(CC3(CC(O)c4cc5cc(C(=O)OC)oc(=O)c5c(O)c4O3)O1)C2=O (stereo not drawn) | 0.03 (≈ 0.0558 µM) | > 128 | 0.008 (≈ 0.0149 µM) | > 128 | > 128 | 0.016 (≈ 0.0298 µM) | 0.06 (≈ 0.112 µM) | 2 (≈ 3.72 µM) | 0.016 (≈ 0.0298 µM) | 0.016 (≈ 0.0298 µM) | 0.03 (≈ 0.0558 µM) | 0.008 (≈ 0.0149 µM) | 0.25 (≈ 0.465 µM) | 0.03 (≈ 0.0558 µM) | 0.13 (≈ 0.242 µM) | 0.06 (≈ 0.112 µM) | 1 (≈ 1.86 µM) | 2 (≈ 3.72 µM) | 64 (≈ 119 µM) | 2 (≈ 3.72 µM) | MIC (Candida albicans [7]): 0.25 µg/mL (≈ 0.465 µM); MIC (Nakaseomyces glabratus): 128 µg/mL (≈ 238 µM); MIC90 (Gardnerella vaginalis [11]): 2 µg/mL (≈ 3.72 µM); MIC (Trichomonas vaginalis [12]): 1 µg/mL (≈ 1.86 µM)
3 | COC(=O)c1cc2cc3c(c(O)c2c(=O)o1)OC1(CC2=C(O1)C(=O)c1c(O)c(NCc4ccccc4)cc(O)c1C2=O)CC3O (stereo not drawn) | 1 (≈ 1.63 µM) | > 128 | – | > 128 | > 128 | 0.5 (≈ 0.815 µM) | 1 (≈ 1.63 µM) | > 128 | 0.13 (≈ 0.212 µM) | 0.06 (≈ 0.0978 µM) | – | 0.13 (≈ 0.212 µM) | – | 4 (≈ 6.52 µM) | 2 (≈ 3.26 µM) | 0.25 (≈ 0.407 µM) | – | – | – | – | MIC (Staphylococcus aureus [13]): 32 µg/mL (≈ 52.2 µM)
4 | COC(=O)c1cc2cc3c(c(O)c2c(=O)o1)OC1(CC2=C(O1)C(=O)c1c(O)c(NCCO)cc(O)c1C2=O)CC3O (stereo not drawn) | 0.03 (≈ 0.0529 µM) | > 128 | 0.004 (≈ 0.00705 µM) | > 128 | > 128 | 0.06 (≈ 0.106 µM) | 0.13 (≈ 0.229 µM) | – | 0.13 (≈ 0.229 µM) | 0.016 (≈ 0.0282 µM) | 0.13 (≈ 0.229 µM) | 0.06 (≈ 0.106 µM) | 1 (≈ 1.76 µM) | 0.06 (≈ 0.106 µM) | 0.06 (≈ 0.106 µM) | 0.03 (≈ 0.0529 µM) | – | – | – | – | MIC (Candida albicans [14]): > 128 µg/mL
5 | CCCNc1cc(O)c2c(c1O)C(=O)C1=C(CC3(CC(O)c4cc5cc(C(=O)OC)oc(=O)c5c(O)c4O3)O1)C2=O (stereo not drawn) | 0.13 (≈ 0.23 µM) | > 128 | – | > 128 | > 128 | 0.03 (≈ 0.0531 µM) | 0.03 (≈ 0.0531 µM) | > 128 | 0.06 (≈ 0.106 µM) | 0.03 (≈ 0.0531 µM) | 0.03 (≈ 0.0531 µM) | 0.016 (≈ 0.0283 µM) | 2 (≈ 3.54 µM) | 0.06 (≈ 0.106 µM) | 0.13 (≈ 0.23 µM) | 0.06 (≈ 0.106 µM) | – | – | – | – | –
6 | COC(=O)c1cc2cc3c(c(O)c2c(=O)o1)OC1(Cc2c(O)c4c(c(O)c2O1)C(=O)C(OC)=CC4=O)CC3O (stereo not drawn) | 0.25 (≈ 0.464 µM) | 32 (≈ 59.4 µM) | 0.03 (≈ 0.0557 µM) | > 128 | 8 (≈ 14.9 µM) | 0.03 (≈ 0.0557 µM) | – | 1 (≈ 1.86 µM) | 0.03 (≈ 0.0557 µM) | 0.06 (≈ 0.111 µM) | 0.25 (≈ 0.464 µM) | 0.03 (≈ 0.0557 µM) | 8 (≈ 14.9 µM) | 0.06 (≈ 0.111 µM) | 0.03 (≈ 0.0557 µM) | 0.06 (≈ 0.111 µM) | 8 (≈ 14.9 µM) | 1 (≈ 1.86 µM) | 128 (≈ 238 µM) | 2 (≈ 3.71 µM) | MIC (Trichomonas vaginalis [15]): 8 µg/mL (≈ 14.9 µM); MIC (Staphylococcus aureus [16]): 0.06 µg/mL (≈ 0.111 µM); MIC (Candida albicans [17]): 0.25 µg/mL (≈ 0.464 µM); MIC90 (Gardnerella vaginalis [11]): 8 µg/mL (≈ 14.9 µM)
